# Source: PubChem BioAssay AID652260 (The Scripps Research Institute Molecular Screening Center, 2013)
# The whole screen tested about 3,500 compounds, of which about 1,000 (29%) were called active.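 The calls were made as follows: active = activation above its plate's cutoff, the mean activation of tested wells plus 3 SD (cut at about 7.9% in these data); inactive = the rest.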 Not all results are given here.
# Test: BRM-dependent MMTV reporter reactivation – cell-based, luminescence, triplicate, confirmation (AID 652260)
# Details: MG213 cells, MMTV-luciferase with dexamethasone, overnight, at 9.1 µM, hits give high values, DMSO wells 0%, reference activator 100%, MG213 cells expressing E1A, Rb sequestered
# Procedure, shortened: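 Schedule – compound exposure 24 h at 37 °C after 1-day dexamethasone priming · Assay system – MG213 MMTV-luciferase reporter cells · Amount – 600 cells in each well · Detection – luciferase luminescence (OneGlo) · Dosing – 9.1 µM single dose · Buffer or medium – assay medium with 2.5% FBS plus 0.1 µM dexamethasone · Benchmarks – DMSO and reference activator wells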
row,Compound,activation
1,COc1ccc(S(=O)(=O)NC(C)C(=O)N2CCCCCC2)cc1 (stereo unspecified),-2.64% (inactive)
2,C/C(CC(=O)NC(C)(C)C)=N\NC(=O)c1ccco1,5.29% (inactive)
3,CC(=O)Nc1cc(-c2ccc(N3CCN(C)CC3)cc2)cn2c(-c3ccc(F)cc3)cnc12,17.5% (active)
4,CN1CCN(CCCNC(=O)c2ccc(/C=C3\Oc4ccccc4N(Cc4ccc(Cl)cc4)C3=O)cc2)CC1,3.44% (inactive)
5,CCN(CC)C(=O)c1sc2nc(-c3ccccc3)ccc2c1N,9.6% (active)
6,Cc1n[nH]c(=O)nc1N/N=C/c1cccs1,3.07% (inactive)
7,COc1ccc2nc(/N=C(\N)NC(=O)Nc3ccccc3)nc(C)c2c1,2.85% (inactive)
8,CCCn1c(=O)c2ccccc2n2c(SCC(=O)/C(C#N)=C(\C)N)nnc12,3.09% (inactive)
9,COc1ccc(-c2cc(-c3ccc(N)cc3)nc(N)c2C#N)cc1OC,-1.93% (inactive)
10,CN(C)CCNC(=O)c1ccc(Cl)c2cc3ccccc3nc12,-13.7% (inactive)
11,CCOC(=O)c1c(C)[nH]c(C2=NNC(=NC(C)COC)SC2)c1C (stereo unspecified),10.6% (active)
12,Cc1ccccc1C#CC1=CC(=O)CC(C)(C)C1,1% (inactive)
13,CC(=O)c1sc(NC(=O)c2ccc(C)cc2)nc1C,6.35% (inactive)
14,N#Cc1ccccc1NC(=O)c1cccc(COc2ccc(Cl)cc2Cl)c1,4.05% (inactive)
15,CC(C)CCNC(=O)c1ccc2c(Cl)c3c(nc2c1)CCC3,2.09% (inactive)
16,Cn1sc(=O)c2cc(S(=O)(=O)NC3CC3)ccc21,-1.88% (inactive)
17,Cc1ccc(NC(=O)C(=O)NCc2ccco2)c(C)c1,0.78% (inactive)
18,CCCC(=O)N1c2ccc(-c3csc(N)n3)cc2CC1C (stereo unspecified),8.32% (active)
19,COc1ccc(/C(N)=N/OC(=O)Oc2ccccc2)cc1,-2.89% (inactive)
20,Cc1ccc(-c2nc3ccc(Cl)cn3c2Cc2ccccc2)cc1,3.06% (inactive)
21,COc1cccc(OCCOc2cccc(/C=N/n3cnnc3)c2)c1,3.85% (inactive)

row,Compound,activation
1,O=C(Nc1ccc2nccnc2c1)c1ccco1,5.96% (inactive)
2,Cc1noc(C)c1S(=O)(=O)N(C)C[C@H]1Oc2c(NC(=O)Nc3ccc4c(c3)OCO4)cccc2C(=O)N([C@H](C)CO)C[C@@H]1C,-2.45% (inactive)
3,Cc1cc(-c2n[nH]c(=S)n2/N=C/C(Br)=C/c2ccccc2)n[nH]1,2.39% (inactive)
4,Cc1c(NC(=O)CSc2cccc3cccnc23)c(=O)n(-c2ccccc2)n1C,-8.3% (inactive)
5,COc1ccccc1OCC(=O)O/N=C(\N)c1ccccn1,10.6% (active)
6,COC(=O)Cc1nnn2c1[C@H](C)[C@H](c1ccccc1[N+](=O)[O-])OCC2,0.13% (inactive)
7,Oc1cccc2ccc(/C=C/c3ccc(Br)s3)nc12,12.9% (active)
8,CCCOc1ccc(-c2nc(N)n[nH]2)cc1,4.15% (inactive)
9,O=C(NCC1CCCO1)c1cc2c(s1)CCCC2 (stereo unspecified),11% (active)
10,Cc1ccnc(NC(=O)C2CCN(S(=O)(=O)c3c(C)c(C)cc(C)c3C)CC2)c1,-0.54% (inactive)
11,CC(C)(C)C(=O)CSc1nc2ccccc2o1,6.81% (inactive)
12,Cc1ccc(C(=O)Nc2nc3ccc(Cl)cc3s2)o1,3.69% (inactive)
13,Cc1cc(C)c2nc3nc(C)cc(C)c3c(N)c2c1,60% (active)
14,CC(C)(C)NC(=O)C(CCc1ccccc1)n1c(=O)c(-c2ccccc2)nc2ccccc21 (stereo unspecified),8.75% (active)
15,O=C1Cc2cc(S(=O)(=O)Nc3cccc(F)c3)ccc2N1,0.74% (inactive)
16,CCCn1nc(C(=O)Nc2ccc3nc(C)sc3c2)c2ccccc2c1=O,-0.9% (inactive)
17,CN(C)C(=S)N=c1ssc(=S)n1Cc1ccco1,15.4% (active)
18,CCOC(=O)c1sc2nc(CSc3ccccc3)[nH]c(=O)c2c1C,-0.16% (inactive)
19,COC(=O)C1C(=O)c2c([nH]c(C(=O)OCCSC)c2C)CC1C (stereo unspecified),6.36% (inactive)
20,CC(=O)Oc1ccc(C(=O)Nc2nccs2)cc1,6.25% (inactive)
21,COCn1c(COc2ccccc2)nc2ccccc21,8.62% (active)

row,Compound,activation
1,CCc1ccc(NC2Nc3cc(C)nn3S2)cc1 (stereo unspecified),8.74% (active)
2,CCCCCCOC(=O)NCC(O)c1ccccc1 (stereo unspecified),12.4% (active)
3,Cc1cc(C)c2nc(NC(=O)C3CCCO3)sc2c1 (stereo unspecified),9.52% (active)
4,Cn1c(-c2ccc(F)cc2)cc2onc(-c3ccccc3Cl)c2c1=O,-3.34% (inactive)
5,CCCCc1ccc(NC(=S)N2CCCC(CO)C2)cc1 (stereo unspecified),6.12% (inactive)
6,Cc1ccc(S(=O)(=O)NC(C)C(=O)NCc2ccc(Cl)cc2)cc1 (stereo unspecified),-3.9% (inactive)
7,Cc1ccc(-n2c(SCC(=O)N3CCC(C(=O)O)CC3)nc3ccccc3c2=O)cc1C,4.21% (inactive)
8,CCN(CC)CCNC(=O)c1ccc(NC(=O)c2cc(-c3ccncc3)nc3ccccc23)cc1,5.3% (inactive)
9,CCOC(=O)Nc1ccc(NC(=O)OCC)cc1,-0.46% (inactive)
10,O=[N+]([O-])c1ccc2c(c1)Nc1nc3ccccc3nc1N2,24.9% (active)
11,Cc1ccc(NC(=O)c2cnc(SCC(=O)NCC3CCCO3)n(C)c2=O)cc1 (stereo unspecified),9.35% (active)
12,Cc1ccc(F)c(NC(=O)CCc2ccccc2)c1,5.33% (inactive)
13,CC(=O)c1sc(N/N=C\c2ccc(C)cc2)nc1C,6.84% (inactive)
14,Cc1cc(C)nc(Nc2n[nH]c(-c3ccccc3N)n2)n1,5.41% (inactive)
15,CCCSC(=S)NC1CCS(=O)(=O)C1 (stereo unspecified),-0.53% (inactive)
16,c1ccc2cc3c(NCCN4CCOCC4)ccnc3cc2c1,34.6% (active)
17,CC(=O)c1ccc(NC(=O)c2sc3nc4n(c(=O)c3c2C)CCCCC4)cc1,-0.4% (inactive)
18,CC1(C(=O)NS(=O)(=O)C2CC2)CCCN(C(=O)CSc2ccccc2)C1 (stereo unspecified),1.21% (inactive)
19,COc1cc(CN2CCC(C(N)=O)CC2)ccc1OCc1ccccc1,13% (active)
20,CCc1c(C)c2ccc(OC3CCCCC3=O)cc2oc1=O (stereo unspecified),12.2% (active)
21,COc1ccc2ccccc2c1CNCc1ccccn1,0.73% (inactive)

row,Compound,activation
1,COC(=O)c1ccc(NCc2cc(O)ccc2O)cc1,1.42% (inactive)
2,NS(=O)(=O)c1ccccc1NC(=O)c1c(O)c2ccccc2[nH]c1=O,12.1% (active)
3,O=C(Nc1ccc(NC(=O)c2cccs2)cn1)c1ccco1,2.8% (inactive)
4,Cc1ccc(N/C=C/C(=O)c2ccccc2)cc1C,0.64% (inactive)
5,O=C(Nc1nnc(CCc2ccccc2)s1)C1CCCO1 (stereo unspecified),1.02% (inactive)
6,COC(=O)c1sc(-c2ccc(C(C)(C)C)cc2)cc1NC(=O)/C=C/C(=O)O,-3.23% (inactive)
7,C=CC(=O)OCCOCCOCCOCCOC(=O)C=C,7.95% (active)
8,CCCCn1nnnc1C(c1cc2ccccc2o1)N(C)Cc1ccc(Cl)c(Cl)c1 (stereo unspecified),-4.28% (inactive)
9,O=C(c1cccs1)C1C(c2ccc(Br)cc2)NC(=S)NC1(O)C(F)(F)F (stereo unspecified),5.35% (inactive)
10,CC(C)C[C@H]1CNC(=O)C(=O)N1C[C@H]1CCCN1C[C@H](Cc1ccc(O)cc1)N1C[C@H](CC(C)C)N(CC2CCCCCC2)C(=O)C1=O,-0.79% (inactive)
11,COc1ccc(Cn2c(C)c(C)c(C#N)c2NC(=O)Nc2ccc(F)cc2)cc1,4.61% (inactive)
12,O=C(c1cc(-c2ccc(O)cc2)on1)N1CCOCC1,7.73% (inactive)
13,CCCCNC(=O)C1CCC(CNS(=O)(=O)c2ccc(NC(C)=O)cc2)CC1 (stereo unspecified),-3.14% (inactive)
14,Cc1ccc(S(=O)(=O)c2c[nH]c3ccc(Cl)cc3c2=O)cc1,0.08% (inactive)
15,O=C(Nc1cc(=O)[nH]c2ncnn12)c1ccccc1Cl,3.68% (inactive)
16,Cc1ccc(C(=O)CSc2ccccc2C(=O)O)cc1,16.1% (active)
17,O=C(CCCCCn1c(=S)[nH]c2ccsc2c1=O)NC1CCCCC1,1.02% (inactive)
18,Cc1nc(N=C(N)N)nc2c(C)cccc12,40.3% (active)
